Data: ChEMBL document CHEMBL2311431, “Synthesis and biological evaluation of some 5-arylidene-2-(1,3-thiazol-2-ylimino)-1,3-thiazolidin-4-ones as dual anti-inflammatory/antimicrobial agents” (Bioorg Med Chem, 2013)
Values after ≈ are worked out from the molar mass of the structure shown.

Experiments:
[1] = test system: Mus musculus; test: Acute toxicity in AKR mouse up to 0.5 mmol/kg, ip; format: organism-based; conditions: in vivo
[2] = test system: Mus musculus; test: Antiinflammatory activity in AKR mouse assessed as inhibition of carrageenan-induced paw edema at 0.01 mmol/kg, ip measured after 3.5 hrs of carrageenan-challenge; format: functional
In short: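 AKR mice of both sexes (pregnant females excluded), 6-10 per group, fasted during the experiment. Edema induced by intradermal 0.05 mL of 2% carrageenin into the right hind paw. Compound given at 0.01 mmol/kg ip, suspended in water with Tween-80, at the same time as carrageenin.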

[3] = target: T1, Prostaglandin G/H synthase 1 (Ovis aries) (UniProt P05979); test: (§1) Inhibition of ovine COX1 assessed as inhibition of PGF2a production by enzyme immunoassay; design: concentration or dose not given beside the values; conditions: concentration not given here
T1 sequence (whole entry): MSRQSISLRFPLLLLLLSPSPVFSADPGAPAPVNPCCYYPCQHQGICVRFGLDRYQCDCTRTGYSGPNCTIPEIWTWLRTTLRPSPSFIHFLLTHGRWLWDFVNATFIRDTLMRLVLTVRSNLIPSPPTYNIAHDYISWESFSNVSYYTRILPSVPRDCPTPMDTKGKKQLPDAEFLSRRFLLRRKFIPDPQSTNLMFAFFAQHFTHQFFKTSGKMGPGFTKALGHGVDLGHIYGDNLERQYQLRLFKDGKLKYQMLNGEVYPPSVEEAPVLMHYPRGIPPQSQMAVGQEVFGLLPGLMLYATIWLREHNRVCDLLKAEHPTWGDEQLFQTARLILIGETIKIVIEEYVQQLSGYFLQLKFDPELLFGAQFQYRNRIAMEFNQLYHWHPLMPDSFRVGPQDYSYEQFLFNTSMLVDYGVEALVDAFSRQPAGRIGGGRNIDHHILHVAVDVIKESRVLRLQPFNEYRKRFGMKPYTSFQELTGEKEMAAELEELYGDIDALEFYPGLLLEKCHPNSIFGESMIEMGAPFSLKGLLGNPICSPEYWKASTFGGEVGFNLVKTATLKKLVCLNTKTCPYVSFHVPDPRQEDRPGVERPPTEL
In short: (§2)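 Ovine COX-1 from a commercial screening kit, tested with 0.1 µM arachidonic acid, which is below the saturating level. COX-derived PGH2 is reduced by SnCl2 to PGF2a, quantified by enzyme immunoassay with a broad prostaglandin antibody. At least triplicate.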

[4] = target: T2, Prostaglandin G/H synthase 1 (Ovis aries, UniProt P05979); test: as §1; in short: as §2
T2 sequence (P05979 whole entry): T1 sequence (whole entry)

[5] = (§3) Inhibition of soybean lipoxygenase assessed as inhibition of sodium linolate conversion to 13-hydroperoxylinoleic acid after 4 mins by spectrophotometry; design: species or system Glycine max; conditions: read-out: IC50
[6] = test system: Glycine max; test: as §3
[7] = test system: Aspergillus niger; test: Fungicidal activity against Aspergillus niger ATCC 6275 after 72 hrs by serial subcultivation method; format: functional; conditions: ATCC 6275, 72 h
[8] = test system: Aspergillus niger; test: Antifungal activity against Aspergillus niger ATCC 6275 after 72 hrs by serial dilution technique; format: functional; conditions: ATCC 6275, 72 h
In short: (§4)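 Serial dilution in malt broth; compounds from 1 mg/ml stocks in 5% DMSO; 72 h at 28 °C. MIC is the lowest concentration with no visible growth under a binocular microscope. Run in duplicate, repeated three times.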

[9] = test system: Aspergillus fumigatus; test: Fungicidal activity against Aspergillus fumigatus after 72 hrs by serial subcultivation method; format: functional
[10] = test system: Aspergillus flavus; test: Fungicidal activity against Aspergillus flavus ATCC 9643 after 72 hrs by serial subcultivation method; format: functional; conditions: ATCC 9643, 72 h
[11] = test system: Trichoderma viride; test: Fungicidal activity against Trichoderma viride IAM 5061 after 72 hrs by serial subcultivation method; format: functional; conditions: IAM 5061, 72 h
[12] = test system: Penicillium ochrochloron; test: Fungicidal activity against Penicillium ochrochloron ATCC 9112 after 72 hrs by serial subcultivation method; format: functional; conditions: ATCC 9112, 72 h
[13] = test system: Aspergillus flavus; test: Antifungal activity against Aspergillus flavus ATCC 9643 after 72 hrs by serial dilution technique; format: functional; conditions: ATCC 9643, 72 h; in short: as §4
[14] = test system: Talaromyces funiculosus; test: Fungicidal activity against Penicillium funiculosum ATCC 36839 after 72 hrs by serial subcultivation method; format: functional; conditions: ATCC 36839, 72 h
[15] = test system: Aspergillus fumigatus; test: Antifungal activity against Aspergillus fumigatus after 72 hrs by serial dilution technique; format: functional; in short: as §4
[16] = test system: Trichoderma viride; test: Antifungal activity against Trichoderma viride IAM 5061 after 72 hrs by serial dilution technique; format: functional; conditions: IAM 5061, 72 h; in short: as §4
[17] = test system: Penicillium ochrochloron; test: Antifungal activity against Penicillium ochrochloron ATCC 9112 after 72 hrs by serial dilution technique; format: functional; conditions: ATCC 9112, 72 h; in short: as §4
[18] = test system: Talaromyces funiculosus; test: Antifungal activity against Penicillium funiculosum ATCC 36839 after 72 hrs by serial dilution technique; format: functional; conditions: ATCC 36839, 72 h; in short: as §4
[19] = test system: Escherichia coli; test: Bactericidal activity against Escherichia coli ATCC 35210 after 72 hrs by serial subcultivation method; format: functional; conditions: ATCC 35210, 72 h
[20] = test system: Pseudomonas aeruginosa; test: Bactericidal activity against Pseudomonas aeruginosa ATCC 27853 after 72 hrs by serial subcultivation method; format: functional; conditions: ATCC 27853, 72 h
[21] = test system: Listeria monocytogenes; test: Bactericidal activity against Listeria monocytogenes NCTC 7973 after 72 hrs by serial subcultivation method; format: functional; conditions: NCTC 7973, 72 h
[22] = test system: Bacillus cereus; test: Bactericidal activity against Bacillus cereus clinical isolate after 72 hrs by serial subcultivation method; format: functional
[23] = test system: Micrococcus flavus; test: Bactericidal activity against Micrococcus flavus ATCC 10240 after 72 hrs by serial subcultivation method; format: functional; conditions: ATCC 10240, 72 h
[24] = test system: Staphylococcus aureus; test: Bactericidal activity against Staphylococcus aureus ATCC 6538 after 72 hrs by serial subcultivation method; format: functional; conditions: ATCC 6538, 72 h
[25] = test system: Escherichia coli; test: Antibacterial activity against Escherichia coli ATCC 35210 after 24 hr by microdilution test; format: functional; conditions: ATCC 35210, 24 h
In short: (§5)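 Broth microdilution in LB medium, about 1.0×10^4 cfu per well; compounds from 1 mg/ml stocks in 5% DMSO. Incubated 24 h. MIC is the lowest concentration with no visible growth under a binocular microscope. Run in duplicate, repeated three times.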

[26] = test system: Listeria monocytogenes; test: Antibacterial activity against Listeria monocytogenes NCTC 7973 after 24 hr by microdilution test; format: functional; conditions: NCTC 7973, 24 h; in short: as §5
[27] = test system: Pseudomonas aeruginosa; test: Antibacterial activity against Pseudomonas aeruginosa ATCC 27853 after 24 hr by microdilution test; format: functional; conditions: ATCC 27853, 24 h; in short: as §5
[28] = test system: Micrococcus flavus; test: Antibacterial activity against Micrococcus flavus ATCC 10240 after 24 hr by microdilution test; format: functional; conditions: ATCC 10240, 24 h; in short: as §5
[29] = test system: Bacillus cereus; test: Antibacterial activity against Bacillus cereus clinical isolate after 24 hr by microdilution test; format: functional; in short: as §5
[30] = test system: Staphylococcus aureus; test: Antibacterial activity against Staphylococcus aureus ATCC 6538 after 24 hr by microdilution test; format: functional; conditions: ATCC 6538, 24 h; in short: as §5

Row | SMILES | Activity [1] | inhibition in vivo at 10 µmol/kg [2] [%] | inhibition [3] [%] | IC50 [4] [µM] | IC50 [5] [µM] | inhibition [6] [%] | MFC [7] [µM] | MIC [8] [µM] | MFC [9] [µM] | MFC [10] [µM] | MFC [11] [µM] | MFC [12] [µM] | MIC [13] [µM] | MFC [14] [µM] | MIC [15] [µM] | MIC [16] [µM] | MIC [17] [µM] | MIC [18] [µM] | MBC [19] [µM] | MBC [20] [µM] | further results
1 | O=C1N/C(=N\c2nccs2)S/C1=C\c1ccc(Cl)cc1Cl | Non-toxic | 9.9 | 98 | 32 | 122 | 54 | 56.2 (≈ 20 µg/mL) | 42.1 (≈ 15 µg/mL) | 56.2 (≈ 20 µg/mL) | 56.2 (≈ 20 µg/mL) | 42.1 (≈ 15 µg/mL) | 56.2 (≈ 20 µg/mL) | 42.1 (≈ 15 µg/mL) | 56.2 (≈ 20 µg/mL) | 42.1 (≈ 15 µg/mL) | 28.1 (≈ 10 µg/mL) | 42.1 (≈ 15 µg/mL) | 28.1 (≈ 10 µg/mL) | 56.2 (≈ 20 µg/mL) | 70.2 (≈ 25 µg/mL) | MBC [21]: 84.2 µM (≈ 30 µg/mL); MBC [22]: 56.2 µM (≈ 20 µg/mL); MBC [23]: 98.2 µM (≈ 35 µg/mL); MBC [24]: 70.2 µM (≈ 25 µg/mL); MIC [25]: 21.1 µM (≈ 7.52 µg/mL); MIC [26]: 70.2 µM (≈ 25 µg/mL); MIC [27]: 28.1 µM (≈ 10 µg/mL); MIC [28]: 84.2 µM (≈ 30 µg/mL); MIC [29]: 28.1 µM (≈ 10 µg/mL); MIC [30]: 56.2 µM (≈ 20 µg/mL)
2 | O=C1N/C(=N\c2nccs2)S/C1=C\c1cccc(Cl)c1Cl | Non-toxic | 45 | 100 | 10 | 143 | 41 | 56.2 (≈ 20 µg/mL) | 42.1 (≈ 15 µg/mL) | 70.2 (≈ 25 µg/mL) | 56.2 (≈ 20 µg/mL) | 56.2 (≈ 20 µg/mL) | 56.2 (≈ 20 µg/mL) | 42.1 (≈ 15 µg/mL) | 56.2 (≈ 20 µg/mL) | 56.2 (≈ 20 µg/mL) | 28.1 (≈ 10 µg/mL) | 42.1 (≈ 15 µg/mL) | 28.1 (≈ 10 µg/mL) | 70.2 (≈ 25 µg/mL) | 56.2 (≈ 20 µg/mL) | MBC [21]: 84.2 µM (≈ 30 µg/mL); MBC [22]: 70.2 µM (≈ 25 µg/mL); MBC [23]: 84.2 µM (≈ 30 µg/mL); MBC [24]: 84.2 µM (≈ 30 µg/mL); MIC [25]: 56.2 µM (≈ 20 µg/mL); MIC [26]: 70.2 µM (≈ 25 µg/mL); MIC [27]: 28.1 µM (≈ 10 µg/mL); MIC [28]: 56.2 µM (≈ 20 µg/mL); MIC [29]: 56.2 µM (≈ 20 µg/mL); MIC [30]: 70.2 µM (≈ 25 µg/mL)
